The subject of test [1] is NCI-H460. As to the kind of experiment: Induction of HSF1 expression in human NCI-H460 cells at 1 uM after 24 hrs by Western blotting relative to control. It is filed as functional. In a few lines: (§1)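 NCI-H460 (human non-small-cell lung cancer) cells treated 24 h. Lysates run on SDS-PAGE, transferred to nitrocellulose, probed with antibodies to HSF1, HSP27 and HSP70, detected by ECL. Band signals normalized to β-actin and compared with untreated cells. Mean ± SD of three independent experiments done in triplicate, p < 0.05 versus untreated.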
(A western blot detects proteins with antibodies after separation by electrophoresis.)

Test [2] deals with NCI-H460. The experiment in a line: Induction of HSP27 expression in human NCI-H460 cells at 1 uM after 24 hrs by Western blotting relative to control. The class given is functional. A digest of the protocol: as §1
Test [3] relates to NCI-H460. The experiment in a line: Induction of HSP70 expression in human NCI-H460 cells at 1 uM after 24 hrs by Western blotting relative to control. It is filed as functional. A digest of the protocol:
as §1

Test [4] concerns NCI-H460. As to the kind of experiment: Cytotoxicity against human NCI-H460 cells after overnight incubation by MTT assay. It is filed as cell-based. A digest of the protocol:
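Human non-small-cell lung cancer NCI-H460 cells. Cytotoxicity read by MTT assay. IC50 taken as the concentration (μM) giving 50% inhibition of cell growth.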
In general terms: Tetrazolium assays rely on reduction of a dye to a coloured formazan, in cell work by metabolically active cells.

From ChEMBL document CHEMBL1926554, “Diarylheptanoids from the seeds of Alpinia katsumadai as heat shock factor 1 inducers” (J Nat Prod, 2011) come the findings set out here.

Active and inactive are the calls of the source. No cut-off for these calls is given here.

On to `O=C(/C=C/c1ccc(O)cc1)C[C@H](O)CCc1ccccc1`, for which the outcome in the test on NCI-H460 [1], in the test on NCI-H460 [2] and with NCI-H460 [3] was inactive.

As for `Oc1ccc(CC[C@H](O)C[C@H](O)/C=C/c2ccccc2)cc1`, the outcome in the test with NCI-H460 [1], in the test with NCI-H460 [2] and in the test on NCI-H460 [3] was inactive.

Regarding `COc1cc(O)c(C(/C=C/CC(O)CCc2ccccc2)c2ccc(O)cc2)c(O)c1C(=O)/C=C/c1ccc(O)cc1` (mixture of isomers), the “fold change (FC)” value was 1.316 in the test with NCI-H460 [1], 1.27 in the test on NCI-H460 [2] and 1.229 in the test on NCI-H460 [3]. Moreover, in the test with NCI-H460 [4], the IC50 (as a rule, the midpoint of a concentration-inhibition curve) turned out to be 45.7 µM.

For `COc1cc(O)c(C(/C=C/CC(O)CCc2ccc(O)cc2)c2ccc(O)cc2)c(O)c1C(=O)/C=C/c1ccccc1` (mixture of isomers), the “fold change (FC)” value in the test on NCI-H460 [1] was found to be 1.438; in the test with NCI-H460 [2], 1.403; in the test on NCI-H460 [3] it was 1.373. In the test with NCI-H460 [4], the IC50 was determined as 47.4 µM.

Turning to `COc1cc(O)c(C(/C=C/CC(O)CCc2ccccc2)c2ccc(O)cc2)c(O)c1C(=O)/C=C/c1ccccc1` (mixture of isomers), the “fold change (FC)” value in the test with NCI-H460 [1] is given as 1.19; in the test with NCI-H460 [2], 1.25; in the test on NCI-H460 [3] it was 1.313. In addition, in the test with NCI-H460 [4], the IC50 amounted to 39.8 µM.

With `CC1=C(O)C(=O)C=C2C1=CC=C1[C@@]2(C)CC[C@@]2(C)[C@@H]3C[C@](C)(C(=O)O)CC[C@]3(C)CC[C@]12C` [CELASTROL], the “fold change (FC)” value with NCI-H460 [1] worked out at 1.066; in the test with NCI-H460 [2], 1.216; with NCI-H460 [3] it was 1.371. Besides, inhibition in the test with NCI-H460 [4] was half-maximal at 12.3 µM (IC50).

Consider `CC(=O)O[C@H]1C(=O)[C@@]2(C)[C@H]([C@H](OC(=O)c3ccccc3)[C@]3(O)C[C@H](OC(=O)[C@H](O)[C@@H](NC(=O)c4ccccc4)c4ccccc4)C(C)=C1C3(C)C)[C@]1(OC(C)=O)CO[C@@H]1C[C@@H]2O` [PACLITAXEL], for which, in the test on NCI-H460 [4], the concentration for half-maximal inhibition (IC50) turned out to be 8 µM.
